Laboratory results taken from ChEMBL document CHEMBL5058577, “EUbOPEN Chemogenomics Library 2 (Multiplex)” (2022).

System: Fibroblast
Test: Multiplex assay against human fibroblast
Assay type: toxicity, cell-based
Method in brief: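 Live cells carried four stains from seeding: Hoechst33342, BioTracker Green Microtubule Cytoskeleton Dye, MitoTracker Red and Annexin V Alexa Fluor 680. They were imaged on a CQ1 microscope at 37°C and 5% CO2 after compound addition. Using CellPathfinder machine-learning gating, cells were split into Hoechst high-intensity objects or normal cells, normal cells into healthy, pyknosed or fragmented nuclei, and pyknosed cells into mitotic or apoptotic; tubulin, mitochondrial-mass and membrane-permeability phenotypes are per cents of healthy-nucleus cells.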

[1] = 12 h, 1 µM, compound concentration 1 uM, replicate 1
[2] = 12 h, 1 µM, compound concentration 1 uM, replicate 2
[3] = 12 h, 10 µM, compound concentration 10 uM, replicate 1
[4] = 12 h, 10 µM, compound concentration 10 uM, replicate 2
[5] = 24 h, 1 µM, compound concentration 1 uM, replicate 1
[6] = 24 h, 1 µM, compound concentration 1 uM, replicate 2
[7] = 24 h, 10 µM, compound concentration 10 uM, replicate 1
[8] = 24 h, 10 µM, compound concentration 10 uM, replicate 2
[9] = 48 h, 1 µM, compound concentration 1 uM, replicate 1
[10] = 48 h, 1 µM, compound concentration 1 uM, replicate 2
[11] = 48 h, 10 µM, compound concentration 10 uM, replicate 1
[12] = 48 h, 10 µM, compound concentration 10 uM, replicate 2

`C[C@H](NC(=O)CNC(=O)c1cccc(Cl)c1)c1ccccc1` was tested, and the “Population Apoptotic (%)” value [1] was 50%, the “Population Fragmented Nuclei (%)” value [1] was 18% and the “Population Healthy Nuclei (%)” value [1] was 71%. For the same compound, the “Population Hoechst High Intensity Objects (%)” value [1] was 0%, the “Population Membrane Permeable-Phenotype (%)” value [1] was 0% and the “Population Mitochondria Different-Phenotype (%)” value [1] was 4%. For the same compound, the “Population Mitotic Cells (%)” value [1] was 50%, the “Population Normal (%)” value [1] was 100% and the “Population Pyknosed Nuclei (%)” value [1] was 10%. The “Population Tubulin-Different-Phenotype (%)” value [1] was 17%, the “Total Cell Count” value [1] was 94 and the “Population Apoptotic (%)” value [2] was 44%. The “Population Fragmented Nuclei (%)” value [2] was 28%, the “Population Healthy Nuclei (%)” value [2] was 53% and the “Population Hoechst High Intensity Objects (%)” value [2] was 3%. The “Population Membrane Permeable-Phenotype (%)” value [2] was 6%, the “Population Mitochondria Different-Phenotype (%)” value [2] was 2% and the “Population Mitotic Cells (%)” value [2] was 56%. The “Population Normal (%)” value [2] was 96%, the “Population Pyknosed Nuclei (%)” value [2] was 18% and the “Population Tubulin-Different-Phenotype (%)” value [2] was 41%. The “Total Cell Count” value [2] was 140, the “Population Apoptotic (%)” value [3] was 48% and the “Population Fragmented Nuclei (%)” value [3] was 15%. For the same compound, the “Population Healthy Nuclei (%)” value [3] was 58%, the “Population Hoechst High Intensity Objects (%)” value [3] was 2% and the “Population Membrane Permeable-Phenotype (%)” value [3] was 0%. For the same compound, the “Population Mitochondria Different-Phenotype (%)” value [3] was 8%, the “Population Mitotic Cells (%)” value [3] was 51% and the “Population Normal (%)” value [3] was 97%. For the same compound, the “Population Pyknosed Nuclei (%)” value [3] was 26%, the “Population Tubulin-Different-Phenotype (%)” value [3] was 35% and the “Total Cell Count” value [3] was 106. The “Population Apoptotic (%)” value [4] was 43%, the “Population Fragmented Nuclei (%)” value [4] was 31% and the “Population Healthy Nuclei (%)” value [4] was 43%. For the same compound, the “Population Hoechst High Intensity Objects (%)” value [4] was 1%, the “Population Membrane Permeable-Phenotype (%)” value [4] was 13% and the “Population Mitochondria Different-Phenotype (%)” value [4] was 3%. The “Population Mitotic Cells (%)” value [4] was 56%, the “Population Normal (%)” value [4] was 98% and the “Population Pyknosed Nuclei (%)” value [4] was 24%. For the same compound, the “Population Tubulin-Different-Phenotype (%)” value [4] was 54%, the “Total Cell Count” value [4] was 124 and the “Population Apoptotic (%)” value [5] was 43%. The “Population Fragmented Nuclei (%)” value [5] was 17%, the “Population Healthy Nuclei (%)” value [5] was 65% and the “Population Hoechst High Intensity Objects (%)” value [5] was 1%. The “Population Membrane Permeable-Phenotype (%)” value [5] was 1%, the “Population Mitochondria Different-Phenotype (%)” value [5] was 3% and the “Population Mitotic Cells (%)” value [5] was 56%. For the same compound, the “Population Normal (%)” value [5] was 98%, the “Population Pyknosed Nuclei (%)” value [5] was 17% and the “Population Tubulin-Different-Phenotype (%)” value [5] was 25%. For the same compound, the “Total Cell Count” value [5] was 93, the “Population Apoptotic (%)” value [6] was 33% and the “Population Fragmented Nuclei (%)” value [6] was 30%. The “Population Healthy Nuclei (%)” value [6] was 50%, the “Population Hoechst High Intensity Objects (%)” value [6] was 3% and the “Population Membrane Permeable-Phenotype (%)” value [6] was 8%. The “Population Mitochondria Different-Phenotype (%)” value [6] was 4%, the “Population Mitotic Cells (%)” value [6] was 66% and the “Population Normal (%)” value [6] was 96%. The “Population Pyknosed Nuclei (%)” value [6] was 19%, the “Population Tubulin-Different-Phenotype (%)” value [6] was 42% and the “Total Cell Count” value [6] was 145. For the same compound, the “Population Apoptotic (%)” value [7] was 52%, the “Population Fragmented Nuclei (%)” value [7] was 14% and the “Population Healthy Nuclei (%)” value [7] was 61%. For the same compound, the “Population Hoechst High Intensity Objects (%)” value [7] was 2%, the “Population Membrane Permeable-Phenotype (%)” value [7] was 1% and the “Population Mitochondria Different-Phenotype (%)” value [7] was 3%. For the same compound, the “Population Mitotic Cells (%)” value [7] was 48%, the “Population Normal (%)” value [7] was 97% and the “Population Pyknosed Nuclei (%)” value [7] was 24%. The “Population Tubulin-Different-Phenotype (%)” value [7] was 45%, the “Total Cell Count” value [7] was 107 and the “Population Apoptotic (%)” value [8] was 56%. For the same compound, the “Population Fragmented Nuclei (%)” value [8] was 33%, the “Population Healthy Nuclei (%)” value [8] was 45% and the “Population Hoechst High Intensity Objects (%)” value [8] was 5%. For the same compound, the “Population Membrane Permeable-Phenotype (%)” value [8] was 5%, the “Population Mitochondria Different-Phenotype (%)” value [8] was 7% and the “Population Mitotic Cells (%)” value [8] was 43%. The “Population Normal (%)” value [8] was 94%, the “Population Pyknosed Nuclei (%)” value [8] was 20% and the “Population Tubulin-Different-Phenotype (%)” value [8] was 64%. For the same compound, the “Total Cell Count” value [8] was 118, the “Population Apoptotic (%)” value [9] was 33% and the “Population Fragmented Nuclei (%)” value [9] was 20%. The “Population Healthy Nuclei (%)” value [9] was 67%, the “Population Hoechst High Intensity Objects (%)” value [9] was 1% and the “Population Membrane Permeable-Phenotype (%)” value [9] was 0%. The “Population Mitochondria Different-Phenotype (%)” value [9] was 0%, the “Population Mitotic Cells (%)” value [9] was 66% and the “Population Normal (%)” value [9] was 98%. For the same compound, the “Population Pyknosed Nuclei (%)” value [9] was 12%, the “Population Tubulin-Different-Phenotype (%)” value [9] was 26% and the “Total Cell Count” value [9] was 95. The “Population Apoptotic (%)” value [10] was 40%, the “Population Fragmented Nuclei (%)” value [10] was 29% and the “Population Healthy Nuclei (%)” value [10] was 52%. The “Population Hoechst High Intensity Objects (%)” value [10] was 3%, the “Population Membrane Permeable-Phenotype (%)” value [10] was 4% and the “Population Mitochondria Different-Phenotype (%)” value [10] was 2%. For the same compound, the “Population Mitotic Cells (%)” value [10] was 60%, the “Population Normal (%)” value [10] was 96% and the “Population Pyknosed Nuclei (%)” value [10] was 17%. For the same compound, the “Population Tubulin-Different-Phenotype (%)” value [10] was 44%, the “Total Cell Count” value [10] was 147 and the “Population Apoptotic (%)” value [11] was 68%. For the same compound, the “Population Fragmented Nuclei (%)” value [11] was 15%, the “Population Healthy Nuclei (%)” value [11] was 56% and the “Population Hoechst High Intensity Objects (%)” value [11] was 7%. The “Population Membrane Permeable-Phenotype (%)” value [11] was 1%, the “Population Mitochondria Different-Phenotype (%)” value [11] was 15% and the “Population Mitotic Cells (%)” value [11] was 31%. For the same compound, the “Population Normal (%)” value [11] was 92%, the “Population Pyknosed Nuclei (%)” value [11] was 27% and the “Population Tubulin-Different-Phenotype (%)” value [11] was 50%. The “Total Cell Count” value [11] was 112, the “Population Apoptotic (%)” value [12] was 69% and the “Population Fragmented Nuclei (%)” value [12] was 38%. For the same compound, the “Population Healthy Nuclei (%)” value [12] was 50%, the “Population Hoechst High Intensity Objects (%)” value [12] was 4% and the “Population Membrane Permeable-Phenotype (%)” value [12] was 6%. The “Population Mitochondria Different-Phenotype (%)” value [12] was 5%, the “Population Mitotic Cells (%)” value [12] was 30% and the “Population Normal (%)” value [12] was 95%. The “Population Pyknosed Nuclei (%)” value [12] was 11%, the “Population Tubulin-Different-Phenotype (%)” value [12] was 67% and the “Total Cell Count” value [12] was 121.
